The source of these data is ChEMBL document CHEMBL1821722, “Design, synthesis and biological evaluation of novel desmuramyldipeptide analogs” (Eur J Med Chem, 2011).

Data set [1] relates to THP-1. Put plainly: Immunomodulatory effect in human THP1 cells assessed as increase in LPS-induced TNF-alpha release at 20.2 uM after 24 hrs by sandwich ELISA relative to LPS. Format: functional. In short, it runs like this:
(§1)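 THP-1 cells at 10⁶ cells/ml in RPMI 1640 with 10% heat-inactivated FCS. Co-incubated 24 h with compound (0.2–200 µM) plus E. coli 0127:B8 LPS 1 ng/ml, DMSO vehicle ≤0.2% final. TNF-α in supernatant expressed as % of LPS-induced release, mean ± SD of 6 samples.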
In general terms: ELISA stands for enzyme-linked immunosorbent assay.

Data set [2] deals with PBMC. Put plainly: Immunomodulatory effect in human PBMC cells assessed as increase in LPS-induced TNFalpha release at 20.2 uM after 18 hrs by flow cytometry analysis relative to LPS. Format: functional. An outline of the steps:
(§2)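 Human PBMC isolated from healthy-donor buffy coats on a Ficoll-Paque gradient. Cultured in RPMI 1640 with 10% heat-inactivated FCS, 2 mM L-glutamine and 50 µM 2-mercaptoethanol. 0.5 × 10⁶ cells exposed to 20.2 µM compound plus 10 ng/ml LPS, DMSO ≤0.1%, for 18 h at 37 °C in 5% CO₂. Supernatant cytokines measured by flow cytometric bead assay. Values are % of LPS alone, mean ± SD of 4 samples, two donors.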

Data set [3] has as its system PBMC. Put plainly: Immunomodulatory effect in human PBMC cells assessed as LPS-induced IL1-beta release at 20.2 uM after 18 hrs by flow cytometry analysis relative to LPS. It counts as functional. An outline of the steps: as §2
A general note: In flow cytometry, cells or beads pass a laser one at a time.

The test system of data set [4] is THP-1. Put plainly: Cytotoxicity against human THP1 cells assessed as LDH release at 20.2 uM. To be noted: thp-1, 20.2 µM. Format: cell-based. An outline of the steps: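 LDH leakage into the medium used as the cytotoxicity read-out, taken at the highest concentration tested.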
In general terms: Release of lactate dehydrogenase indicates damage to the cell membrane.

In data set [5] the test system is PBMC. Put plainly: Cytotoxicity against human PBMC assessed as LDH release at 20.2 uM. It counts as cell-based.
Data set [6] relates to THP-1. Description: Toxicity in human THP1 cells assessed TNF-alpha release at 20.2 uM after 24 hrs by sandwich ELISA. To be noted: thp-1, 24 h. It counts as cell-based. An outline of the steps:
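THP-1 in supplemented RPMI 1640 co-incubated 24 h with 20.2 µM compound and 1 ng/ml LPS, DMSO ≤0.2%. TNF-α release expressed as % of the LPS-only response, mean ± SD of 6 samples, Mann-Whitney U test.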

Data set [7] relates to PBMC. Put plainly: Immunosuppressive effect in human PBMC cells assessed as […] in […]/ionomycin-induce TNFalpha release at 20.2 uM after 18 hrs by flow cytometry analysis relative to PMA and ionomycin. Format: functional. In short, it runs like this:
(§3)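 PBMC prepared from donor buffy coat on Ficoll-Paque and kept in supplemented RPMI 1640. Cells (0.5 × 10⁶) given 20.2 µM compound with PMA 3.33 ng/ml and ionomycin 500 nM (final) for 18 h at 37 °C, 5% CO₂. Supernatant IL-1β, IL-6, IL-8, IL-10 and TNF-α read by flow cytometry. Expressed relative to PMA/ionomycin alone, mean ± SD of 4 samples, two donors.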

The test system of data set [8] is PBMC. Description: Immunosuppressive effect in human PBMC cells assessed as […] in […]/ionomycin-induce IL-10 release at 20.2 uM after 18 hrs by flow cytometry analysis relative to PMA and ionomycin. It counts as functional. In short, it runs like this:
as §3

The subject of data set [9] is PBMC. Description: Immunosuppressive effect in human PBMC cells assessed as […] in […]/ionomycin-induce IL-6 release at 20.2 uM after 18 hrs by flow cytometry analysis relative to PMA and ionomycin. Format: functional. In short, it runs like this: as §3
In data set [10] the test system is PBMC. Description: Immunosuppressive effect in human PBMC cells assessed as […] in […]/ionomycin-induce IL1-beta release at 20.2 uM after 18 hrs by flow cytometry analysis relative to PMA and ionomycin. Format: functional. An outline of the steps: as §3
The subject of data set [11] is PBMC. Description: Immunosuppressive effect in human PBMC cells assessed as […] in […]/ionomycin-induce IL-8a release at 20.2 uM after 18 hrs by flow cytometry analysis relative to PMA and ionomycin. Format: functional. In short, it runs like this:
as §3

For data set [12], the system named is PBMC. Description: Immunomodulatory effect in human PBMC cells assessed as decrease in LPS-induced IL-10 release at 20.2 uM after 18 hrs by flow cytometry analysis relative to LPS. Format: functional. Details: scale not given: the % may be the effect or the level left. An outline of the steps:
as §2

Data set [13] relates to PBMC. Description: Immunomodulatory effect in human PBMC cells assessed as decrease in LPS-induced IL-6 release at 20.2 uM after 18 hrs by flow cytometry analysis relative to LPS. Format: functional. Details: scale not given: the % may be the effect or the level left. In short, it runs like this:
as §2

For data set [14], the system named is PBMC. Put plainly: Immunomodulatory effect in human PBMC cells assessed as decrease in LPS-induced IL-8a release at 20.2 uM after 18 hrs by flow cytometry analysis relative to LPS. Details: scale not given: the % may be the effect or the level left. Format: functional. An outline of the steps:
as §2

Data set [15] relates to THP-1. Description: Immunomodulatory effect in human THP1 cells assessed as increase in LPS-induced TNF-alpha release at 0.2 uM after 24 hrs by sandwich ELISA relative to LPS. It counts as functional. In short, it runs like this:
as §1

Data set [16] deals with THP-1. Put plainly: Immunomodulatory effect in human THP1 cells assessed as increase in LPS-induced TNF-alpha release at 2 uM after 24 hrs by sandwich ELISA relative to LPS. Format: functional. In short, it runs like this:
as §1

Data set [17] relates to THP-1. Put plainly: Immunomodulatory effect in human THP1 cells assessed as increase in LPS-induced TNF-alpha release at 200 uM after 24 hrs by sandwich ELISA relative to LPS. It counts as functional. In short, it runs like this: as §1
The test system of data set [18] is THP-1. Put plainly: Immunomodulatory effect in human THP1 cells assessed as increase in LPS-induced TNF-alpha release after 24 hrs by sandwich ELISA relative to LPS. It counts as functional, cell-based. An outline of the steps:
as §1

The test system of data set [19] is PBMC. Put plainly: Immunomodulatory effect in human PBMC cells assessed as increase in LPS-induced TNF-alpha release at 20.2 uM after 24 hrs by sandwich ELISA. It counts as functional, cell-based.
Data set [20] deals with THP-1. Put plainly: Toxicity in human THP1 cells assessed TNF-alpha release at 20.2 uM after 3 to 24 hrs by sandwich ELISA. It counts as cell-based. To be noted: thp-1, 20.2 µM. In short, it runs like this:
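Time course in THP-1 cells, with release sampled at 3, 8 and 24 h. Cells co-incubated with test agent and 1 ng/ml LPS. Co-incubation was compared with preincubation.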

The source made the active and inactive calls. The calls are words filed in the database; no cut-off is given here.

Consider `C[C@H](NC(=O)CNC(=O)c1cc2ccccc2[nH]1)C(=O)N[C@H](CCC(=O)O)C(N)=O`, for which the Activity is on record as 126.2% in data set [1]; 101% in data set [2]; 90.5% in data set [3]; “Non-toxic” in data set [4]; “Non-toxic” in data set [5]; “Non-toxic” in data set [6]. Moreover, the Activity in data set [7] turned out to be 93.5%; in data set [8] it was 102%; in data set [9], 76%; in data set [10], 91.5%; in data set [11], 98.5%; in data set [12], 71.5%. Further, the Activity in data set [13] stood at 74%; in data set [14] it was 98.5%.
With `CC(=O)N[C@H]1C(O)O[C@H](CO)[C@@H](O)[C@@H]1O[C@H](C)C(=O)N[C@@H](C)C(=O)N[C@H](CCC(=O)O)C(N)=O` (stereo partly drawn) [MURAMYL DIPEPTIDE], the Activity in data set [1] was 187.4%; in data set [15], 108%; in data set [16] it was 171.8%; in data set [17], 306.8%; in data set [18], “Dose-dependent effect”; in data set [4] it was “Non-toxic”. Also, the Activity entry in data set [5], in data set [6] and in [20] was “Non-toxic” in each case. The result in data set [19] was Active.
As for `C[C@H](NC(=O)CNC(=O)c1cc2ccccc2[nH]1)C(=O)N[C@H](CCC(=O)O)C(=O)O`, the Activity in data set [1] was 118.5%; in [2], 103.5%; in data set [3] it was 78%; in data set [4] it was “Non-toxic”; in [5], “Non-toxic”; in data set [6] it was “Non-toxic”. For the same compound, the Activity in data set [7] is listed as 63.5%; in [8], 75.8%; in data set [9] it was 42.5%; in [10] it was 96.5%; in [11], 90%; in data set [12], 68.5%. In addition, the Activity in data set [13] stood at 76.8%; in [14] it was 95.5%.
